From PubChem BioAssay
OXTR ag: agonists of human oxytocin receptor. P30559. CHO-OTR cells, Fluo-8 calcium fluorescence; normalized: DMSO 0%, oxytocin 100%. activation, % at 3 µM. hit rate 0.32% among 320,000. AID 2435;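 active means activation above the mean of all tested compounds plus 3 SD, cutoff set per screening run, cut at about 20% in these data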;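 further: peak over basal fluorescence ratio from a 100 s FLIPR kinetic read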
Target sequence (P30559 whole entry, looked up): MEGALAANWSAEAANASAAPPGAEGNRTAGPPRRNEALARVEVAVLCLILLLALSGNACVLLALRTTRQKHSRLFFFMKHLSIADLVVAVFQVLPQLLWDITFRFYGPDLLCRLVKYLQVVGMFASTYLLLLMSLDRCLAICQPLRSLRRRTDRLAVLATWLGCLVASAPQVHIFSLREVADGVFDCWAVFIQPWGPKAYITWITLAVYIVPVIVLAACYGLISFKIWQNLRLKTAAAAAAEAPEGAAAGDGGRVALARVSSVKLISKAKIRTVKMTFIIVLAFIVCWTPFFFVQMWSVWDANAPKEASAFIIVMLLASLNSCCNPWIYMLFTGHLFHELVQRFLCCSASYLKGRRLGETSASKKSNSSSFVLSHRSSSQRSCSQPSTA
CHO parental Ca: counter-screen for OX1R antagonists: effect in parental CHO cells | parental CHO-K1, ATP-induced calcium, Fluo-8 fluorescence | inhibition, % at 5.6 µM | hit rate 0.63% among 330,000;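 active means inhibition above that plate's mean sample inhibition plus 3 SD, cut at about 26% in these data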;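 further: 0% = ATP-challenged DMSO wells and 100% = DMSO wells without ATP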
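Measured by: calcium-sensitive Fluo-8 fluorescence / Test system: CHO parental line / Controls: ATP-challenged DMSO wells low, unchallenged DMSO wells high / Measure: % inhibition / Compound: single nominal dose of 5.6 µM per compound / Replicates: single well per compound, no replicates / Reagent: ATP as calcium-mobilizing challenge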
V1aR counter: activates human V1a receptor in oxytocin agonist counter-screen. CHO-V1R cells, Fluo-8 calcium fluorescence, agonist mode; 0% DMSO, 100% 3 nM vasopressin. activation, % at 3 µM. hit rate 0.25% among 320,000. AID 2797;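 active means activation above the mean activation of all tested compounds plus 3 SD, per screening run, cut at about 20% in these data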;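 further: signal is peak over basal fluorescence ratio across a 100 second FLIPR read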
OX1R antag-1: antagonists of human orexin 1 receptor. AID 434989. hit rate 0.43% among 330,000. inhibition, % at 5 µM. CHO/OX1R cells, Fluo-8 calcium fluorescence, orexin A. O43613;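 active means inhibition above its plate's threshold, mean inhibition of all tested compounds on the plate plus 3 SD, cut at about 37% in these data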;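 further: 0% = orexin A challenge wells and 100% = SB-334867-A antagonist wells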
OXTR potentiator: potentiators of human oxytocin receptor; CHO-OTR cells, Fluo-8 calcium fluorescence, potentiator mode; 0% = oxytocin EC15, 100% = EC100; activation, % at 3 µM; hit rate 0.061% among 320,000;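 active means activation above that plate's cutoff, the mean activation of tested compounds plus 3 SD, cut at about 6.6% in these data, passing the limit was not always enough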;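 further: 100% uses oxytocin at 75 nM as the full agonist control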
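Replication – single well per compound, singlicate · Assay system – CHO cell line stably expressing human OTR · Timing – 6 min pre-incubation, 100 s read · Measure – normalized max/min fluorescence ratio, % activation · Doses – 3.0 µM, one dose · Detection – Fluo-8 calcium dye fluorescence · Probe or stimulus – oxytocin near EC15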
OX1R antag-2: OX1R (human) antagonism. hit rate 1.8% among 330,000. OX1R-expressing cells, FRET antagonist read-out. O43613. inhibition, % at 6.6 µM; in the data active means inhibition mostly above about 38%, no sharp cut-off; inactive means mostly below about 40%;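 further: 0% = agonist challenge alone and 100% = reference antagonist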
Starred values were filed as active, the others as inactive. Compounds with a hit are over-represented: about 2.7% of the library has one in this group of screens.

SMILES	OXTR ag	CHO parental Ca	V1aR counter	OX1R antag-1	OXTR potentiator	OX1R antag-2
COc1ccc(CNC(=O)c2ccc3ccccc3n2)cc1OC	9	45*	11	9	-11	52*
Cc1c(O)nc2ccccn2c1=O	-1	-1	-1	6	-1	3
COc1ccc(NC(=O)C(C)N2c3cccc4cccc(c34)S2(=O)=O)cc1 (centres undefined)	0	-20	2	-27	-8	23
O=[N+]([O-])c1ccc2ncnc(N3CCN(Cc4ccc5c(c4)OCO5)CC3)c2c1	6	-4	8	-20	-10	56*
O=C(Nc1ccc(F)c(Cl)c1)Nn1cnnc1	0	-2	1	-11	12	-2
Cc1ccc(NC(=O)c2ccc(CSc3nnc(C)s3)cc2)cc1	0	40*	2	-1	-6	10
CCN(c1cccc(C(F)(F)F)c1)S(=O)(=O)c1ccc2c(c1)CCN2C(=O)C1CC1	1	65*	3	17	-11	23
COc1cc(C2NC(=S)NC(O)(C(F)(F)F)C2C(=O)c2cccs2)cc(OC)c1O (centres undefined)	0	-8	1	-8	3	-1
Cc1ccccc1-n1nc2c(c1NC(=O)c1cc3ccccc3oc1=O)CS(=O)(=O)C2	2	-7	1	-6	-3	9
O=C1c2ccc(-c3ccc(F)cc3OCc3ccccc3)cc2S(=O)(=O)c2cccc(C(=O)N3CCCC3)c21	1	-13	2	-10	6	12
CCN(CC)S(=O)(=O)c1cccc(NC(=O)CSc2nc3ccccc3[nH]2)c1	8	31*	11	44*	-19	53*
COc1ccc(OC)c(S(=O)(=O)N2CCN(c3c(C)cccc3C)CC2)c1	-2	26*	-1	-29	-4	13
O=C(Nc1cccc(S(=O)(=O)N2CCCCC2)c1)c1ccc(N2CCCC2=O)cc1	1	-8	1	-21	-7	2
N#CC(=C=[N-])c1nc2ccccc2nc1-[n+]1cccc(NC(=O)c2ccccc2)c1	0	-6	0	-10	-1	26
COc1ccc(S(=O)(=O)N(C(=O)c2ccco2)c2cc3sc(=O)oc3c3ccccc23)cc1	0	66*	3	60*	-6	2
O=C(OCc1nnc(-c2ccc([N+](=O)[O-])cc2)o1)C1CC(=O)N(CCc2ccccc2)C1 (centres undefined)	0	-2	1	-10	-8	60*
CC(=O)Nc1cccc(NC(=O)COC(=O)CO/N=C(\C)c2ccc3c(c2)OCO3)c1	1	-8	0	22	-5	74*
O=C(O)CCCCCNC(=O)Cn1nnc2ccccc2c1=O	0	-1	0	3	0	6
O=C(N/N=C/c1ccc2ncccc2c1)c1cc(-c2cccs2)nc2ccccc12	-1	-18	0	19	2	62*
CCN(CC)C(=O)CN(c1cc(Cl)ccc1OC)S(=O)(=O)c1ccc(C)c([N+](=O)[O-])c1	-1	3	-1	39	0	74*
CCn1c(SCC(=O)Nc2cc(Cl)ccc2OC)nnc1C1CC1	0	-13	0	-15	-1	3
COc1ccc(-c2nc3ccccn3c2Cl)cc1	-2	-13	-1	-18	-14	43*
COc1ccc(-c2noc(COc3ccccc3OC)n2)cc1OC	3	-7	1	4	-5	47*
Cc1nc(-c2ccc(NC(=O)CC(C)C)cc2)cs1	0	9	0	-8	0	7
CCCCn1c(N)c(N(CCOC)C(=O)c2ccc(NC3CC3)c([N+](=O)[O-])c2)c(=O)[nH]c1=O	-1	-33	-1	-18	-7	47*
SMILES	OXTR ag	CHO parental Ca	V1aR counter	OX1R antag-1	OXTR potentiator	OX1R antag-2
Cc1cccc(-n2ncc3c2CCCC3NC(=O)Cn2cccn2)c1C (centres undefined)	2	-3	4	-20	-9	3
CCN(C(=O)c1ccc(C(C)(C)C)cc1)c1nnc(Cn2nnc3ccccc32)s1	7	66*	5	69*	-19	64
Cc1cc(NC(=O)Cc2ccccc2)nc2c1c(=O)oc1ccccc12	-1	-8	-1	-17	-5	11
CCC1CCCCN1S(=O)(=O)c1ccc(S(=O)(=O)N(Cc2cccs2)C2CC2)cc1 (centres undefined)	2	25	2	54*	-11	29
Cc1cccc(NC(=O)c2ccc([N+](=O)[O-])s2)n1	1	12	2	-3	-3	36*
COn1c(C)c(C(C)=O)c2c3no[n+]([O-])c3ccc21	0	-12	1	-6	2	22
CC(C)c1ccc(C(=O)Nc2cccnc2)cc1	0	-2	0	-15	8	-2
Cc1ccc(C(=O)c2ccccc2C(=O)OCC(=O)Nc2ccc(SC(F)F)cc2)cc1	2	12	5	18	-13	28
Cc1ccc(C(=O)OCC(=O)N(Cc2ccccc2)C(C)C)cc1C	-2	-26	0	9	-3	36*
CCSC1=C(C#N)C(c2ccccc2Cl)CC(=O)N1 (centres undefined)	-1	-12	1	2	-13	30
CC(C)(C)CN1CCN(CCCc2ccccc2)C(CCO)C1 (centres undefined)	1	-11	1	-17	2	0
Cc1ccc(C)c(S(=O)(=O)N2CCN(c3nc(-c4cccnc4)nc4ccccc34)CC2)c1	-1	-39	0	31	-4	47*
CC(C)C[C@H]1CN=C(Nc2ccccc2)N1CCc1cccc(F)c1	51*	50*	73*	87*	-10	8
O=C(Nc1cccc(OCC(=O)N2CCOCC2)c1)c1ccc(C(F)(F)F)cc1	5	-2	4	-23	-2	28
Cc1ccc(C)n1-n1c(C)nc2sc(-c3ccccc3)cc2c1=O	0	39*	3	27	-14	57
CCN(C(=O)CN1C(=O)S/C(=C\c2ccc(F)cc2)C1=O)C1CCS(=O)(=O)C1 (centres undefined)	1	-6	3	-20	-4	41*
O=[N+]([O-])c1cccc(NC(=S)NCCc2ccccc2)c1	11	17	6	-20	-19	53*
Cc1ccc(NC(=O)[C@@H]2CCCN2S(=O)(=O)c2ccc(Cl)cc2)cc1	-2	-9	0	16	-3	48*
